Columns and labels:
[1] = Cytotoxicity for relative cell viability compared to untreated control in CEF cells by MTT assay; type: functional, cell-based, Gallus gallus
[2] = Relative uptake of ODN in Primary leukemic cells(PLC) incubated with 0.25 uMol/L of P32-labeled v-myb antisense ODN for 2 hr at a concentration of 2.5 uMol/L; type: functional, Gallus gallus
In short: (§1)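 Cells were seeded at 1 × 10^6 per well in medium with 10% serum one day ahead. 0.25 µM ³²P-end-labeled v-myb antisense ODN was complexed with agent (final 2.5 µM) in serum-free medium for 30 min at room temperature. Cells were then exposed for 2 h at 37 °C or 41 °C depending on cell type. Membrane-bound ODN was stripped by acid-salt elution. Cells were lysed in proteinase K buffer and counted by liquid scintillation. Uptake is relative to free ODN, mean of ≥3 independent experiments.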

[3] = Apparent association constant was determined; type: ADME
[4] = Relative uptake of ODN in BM2 cells incubated with 0.25 uMol/L of P32-labeled v-myb antisense ODN for 2 hr at a concentration of 2.5 uMol/L; type: functional, Gallus gallus; in short: as §1
[5] = Cytotoxicity for relative cell viability compared to untreated control in BM2 cells by MTT assay; type: functional, cell-based, Gallus gallus
In short: (§2)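 MTT reduction by cells exposed to transport agent alone, expressed relative to untreated control cells (100%). The value reported is the agent concentration at which relative viability falls to 50%.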

[6] = Cytotoxicity for relative cell viability compared to untreated control in Primary leukemic cells(PLC) by MTT assay; type: functional, cell-based, Gallus gallus; in short: as §2

I.I.I.I.O=C(NCCNC1=NCCCN1)c1ccc(-c2c3nc(c(-c4ccc(C(=O)NCCNC5=NCCCN5)cc4)c4ccc([nH]4)c(-c4ccc(C(=O)NCCNC5=NCCCN5)cc4)c4ccc([nH]4)c(-c4ccc(C(=O)NCCNC5=NCCCN5)cc4)c4nc2C=C4)C=C3)cc1
IC50 [1]: > 20 uM l-1 | Relative ODN uptake [2]: 43.2 | K ass [3]: 268000 M⁻¹ | Relative ODN uptake [4]: 10.8 | IC50 [5]: > 20 uM l-1 | IC50 [6]: > 20 uM l-1

CCC1=C(C)C2=N/C1=C\c1[nH]c(c(CCC(=O)NCCOCCOCCN)c1C)/C=c1\[nH]/c(c(CC)c1CC)=C\c1[nH]c(c(C)c1CCC(=O)NCCOCCOCCN)/C=C1\N=C(C2)C(C)=C1CC
IC50 [1]: 10 uM l-1 | Relative ODN uptake [2]: 4.4 | IC50 [6]: 14 uM l-1

C[N+](C)(C)Cc1ccc(-c2c3nc(c(-c4ccc(C[N+](C)(C)C)cc4)c4ccc([nH]4)c(-c4ccc(C[N+](C)(C)C)cc4)c4ccc([nH]4)c(-c4ccc(C[N+](C)(C)C)cc4)c4nc2C=C4)C=C3)cc1.[Cl-].[Cl-].[Cl-].[Cl-]
IC50 [1]: 10 uM l-1 | Relative ODN uptake [2]: 4.2 | Relative ODN uptake [4]: 2.5 | IC50 [5]: 10 uM l-1 | IC50 [6]: 12 uM l-1

CCC1=C(C)C2=N/C1=C\c1[nH]c(c(CCC(=O)N(C)CC(O)C(O)C(O)C(O)CO)c1C)/C=c1\[nH]/c(c(CC)c1CC)=C\c1[nH]c(c(C)c1CCC(=O)N(C)CC(O)C(O)C(O)C(O)CO)/C=C1\N=C(C2)C(C)=C1CC (configuration not stated)
IC50 [1]: 10 uM l-1 | Relative ODN uptake [2]: 9.1 | IC50 [5]: 10 uM l-1 | IC50 [6]: 4.2 uM l-1

Cl.Cl.Cl.Cl.O=C(NCC1CCN2CCC(CO)N=C2N1)c1ccc(-c2c3nc(c(-c4ccc(C(=O)NCC5CCN6CCC(CO)N=C6N5)cc4)c4ccc([nH]4)c(-c4ccc(C(=O)NCC5CCN6CCC(CO)N=C6N5)cc4)c4ccc([nH]4)c(-c4ccc(C(=O)NCC5CCN6CCC(CO)N=C6N5)cc4)c4nc2C=C4)C=C3)cc1 (configuration not stated)
IC50 [1]: 15 uM l-1 | Relative ODN uptake [2]: 13.4 | IC50 [5]: 15 uM l-1 | IC50 [6]: > 20 uM l-1

CCC1=C(C)C2=N/C1=C\c1[nH]c(c(CCC(=O)NCCc3c[nH]cn3)c1C)/C=c1\[nH]/c(c(CC)c1CC)=C\c1[nH]c(c(C)c1CCC(=O)NCCc1c[nH]cn1)/C=C1\N=C(C2)C(C)=C1CC
IC50 [1]: 8.5 uM l-1 | Relative ODN uptake [2]: 2.1 | IC50 [6]: 8.5 uM l-1

Br.OC[C@@H]1CCN2CC[C@@H](CO)NC2N1
Relative ODN uptake [2]: 0.77 | Relative ODN uptake [4]: 2.5 | IC50 [6]: 8.5 uM l-1

I.NCCNC1=NCCCN1
IC50 [1]: 20 uM l-1 | Relative ODN uptake [2]: 3.2 | Relative ODN uptake [4]: 5.1 | IC50 [6]: > 20 uM l-1

Cc1ccc(-c2c3nc(c(-c4ccc(C[N+](C)(C)C)cc4)c4ccc([nH]4)c(-c4ccc(C)cc4)c4ccc([nH]4)c(-c4ccc(C[N+](C)(C)C)cc4)c4nc2C=C4)C=C3)cc1.[Cl-].[Cl-]
IC50 [1]: > 20 uM l-1 | Relative ODN uptake [2]: 67.5 | K ass [3]: 2.2e+06 M⁻¹ | Relative ODN uptake [4]: 16.7 | IC50 [5]: > 20 uM l-1 | IC50 [6]: > 20 uM l-1

CCc1c(C(=O)NC(=N)N)[nH]c(Cc2[nH]c(C(=O)NC(=N)N)c(CC)c2C)c1C.Cl.Cl
IC50 [1]: 15 uM l-1 | Relative ODN uptake [2]: 1.8 | Relative ODN uptake [4]: 1.3 | IC50 [5]: > 10 uM l-1 | IC50 [6]: > 20 uM l-1

C[n+]1ccc(-c2c3nc(c(-c4cc[n+](C)cc4)c4ccc([nH]4)c(-c4cc[n+](C)cc4)c4ccc([nH]4)c(-c4cc[n+](C)cc4)c4nc2C=C4)C=C3)cc1 [TMPYP4]
IC50 [1]: 15 uM l-1 | Relative ODN uptake [2]: 1.2 | Relative ODN uptake [4]: 3.8 | IC50 [6]: > 20 uM l-1
